ChEMBL document CHEMBL4364291, “Benzylideneacetone Derivatives Inhibit Osteoclastogenesis and Activate Osteoblastogenesis Independently Based on Specific Structure-Activity Relationship” (J Med Chem, 2019)
Active and inactive are the calls of the source. The rule behind the calls is not given here.

Legend:
BMDM [1] = test: Inhibition of RANKL-induced osteoclastogenesis in C57BL/6 mouse bone marrow macrophages assessed as increase in NFkappaB expression at 0.5 uM measured over 5 days by Western blot analysis; format: functional, cell-based
Procedure, shortened: (§1)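 C57BL/6 BMM were grown with M-CSF plus RANKL over the course of osteoclastogenesis, treated at 0.5 or 10 μM. NF-κB and NFATc1 were followed by Western blot. The negative control was M-CSF only.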

BMDM [2] = test: Effect on NFkappaB expression in M-CSF induced C57BL/6 mouse bone marrow macrophages at 0.5 uM measured over 5 days by Western blot analysis; format: functional, cell-based
Procedure, shortened: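 C57BL/6 BMM were proliferated with M-CSF alone without RANKL and treated at 0.5 or 10 μM. NF-κB expression was followed over time by Western blot.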

BMDM [3] = test: Suppression of NFATc1 expression in M-CSF induced C57BL/6 mouse bone marrow macrophages at 0.5 uM measured over 5 days by Western blot analysis; format: functional, cell-based
Procedure, shortened: (§2)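 C57BL/6 BMM were kept proliferating with M-CSF in the absence of RANKL and treated with compound (0.5 or 10 μM). NFATc1 expression was followed over the culture period by Western blot.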

Mus musculus [4] = test: Antiosteoporotic activity in ddY mouse model of OVX-induced osteoporosis assessed as increase in cross-sectional thickness in femur bone at 1 mg/kg, po administered once daily via gavage for 4 weeks by microcomputed tomographic analysis; format: functional, organism-based
Procedure, shortened: (§3)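 Female ddY mice were ovariectomized. Oral gavage began 1 week after surgery and ran once daily for 28 d. Vehicle was 300 μL PBS containing 0.5% (v/v) DMSO, also given to sham and OVX controls. Mice were then euthanized and femur and tibia fixed for CT imaging. Values are mean ± SD of four mice.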

Mus musculus [5] = test: Antiosteoporotic activity in ddY mouse model of OVX-induced osteoporosis assessed as increase in new bone volume in femur bone at 1 mg/kg, po administered once daily via gavage for 4 weeks by microcomputed tomographic analysis; format: functional, organism-based; procedure, shortened: as §3
T-24 = test: Antiproliferative activity against human T24 cells after 24 hrs by MTT assay; format: functional; conditions: T-24, 24 h, read-out: LD50 (the source's name)
BMDM [6] = test: Inhibition of M-CSF/RANKL-induced osteoclast differentiation in C57BL/6 mouse bone marrow macrophages co-cultured with mouse MC3T3-E1 cells assessed as reduction in multinucleated TRAP+ cells at 10 uM measured on day 6 by TRAP staining-based inverted microscopic analysis; format: functional, cell-based
Procedure, shortened: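 C57BL/6 BMM were cocultured with MC3T3-E1 preosteoblasts in osteoclast and osteoblast differentiation factors. The negative control had M-CSF only. Compound was added at a final 10 μM. TRAP staining and inverted-microscope inspection were done on day 6.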

MC3T3-E1 [7] = test: Induction of osteoblast differentiation in mouse MC3T3-E1 cells co-cultured with C57BL/6 mouse bone marrow macrophages assessed as activation of ALP production at 10 uM measured on day 7 relative to control; format: functional
Procedure, shortened: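 MC3T3-E1 cells were cocultured with C57BL/6 BMM in differentiation factors for both cell types, with 10 μM compound, and grown for 21 d. ALP production was measured at 7, 14 and 21 d after coculture induction, relative to untreated cells.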

MC3T3-E1 [8] = test: Induction of osteoblast differentiation in mouse MC3T3-E1 cells assessed as increase in osteocalcin expression at 50 uM after 14 days by Western blot analysis relative to control; format: functional
Procedure, shortened: (§4)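 MC3T3-E1 cells were differentiated with osteoblast differentiation factors, with or without 50 μM compound, for 21 d. The negative control lacked differentiation factors. Osteocalcin in culture medium was measured by Western blot at 7, 14 and 21 d. Values are mean ± SD of three independent experiments.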

MC3T3-E1 [9] = test: Induction of osteoblast differentiation in mouse MC3T3-E1 cells assessed as increase in osteocalcin expression at 50 uM after 21 days by Western blot analysis relative to control; format: functional; procedure, shortened: as §4
BMDM [10] = test: Inhibition of M-CSF/RANKL-induced osteoclast differentiation in C57BL/6 mouse bone marrow macrophages co-cultured with mouse MC3T3-E1 at 10 uM measured on day 7; format: functional, cell-based
MC3T3-E1 [11] = test: Induction of osteoblast differentiation in ascorbic acid/beta-glycerophosphate-induced mouse MC3T3-E1 cells co-cultured with C57BL/6 mouse bone marrow macrophages assessed as increase in osteocalcin expression at 10 uM measured on day 7 by Western blot analysis; format: functional, cell-based
Procedure, shortened: (§5)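 MC3T3-E1 and C57BL/6 BMM cocultures were given osteoblast plus osteoclast differentiation factors, with or without 10 μM compound, for 21 d. The negative control had M-CSF only. Osteocalcin in culture medium was quantified by Western blot at 7, 14 and 21 d.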

MC3T3-E1 [12] = test: Induction of osteoblast differentiation in ascorbic acid/beta-glycerophosphate-induced mouse MC3T3-E1 cells co-cultured with C57BL/6 mouse bone marrow macrophages assessed as increase in osteocalcin expression at 10 uM measured on day 21 by Western blot analysis; format: functional, cell-based; procedure, shortened: as §5
BMDM [13] = test: Inhibition of RANKL-induced osteoclastogenesis in C57BL/6 mouse bone marrow macrophages assessed as effect on NFATc1 expression at 10 uM measured over 5 days by Western blot analysis; format: functional, cell-based; procedure, shortened: as §1
BMDM [14] = test: Suppression of NFATc1 expression in M-CSF induced C57BL/6 mouse bone marrow macrophages at 10 uM measured over 5 days by Western blot analysis; format: functional, cell-based; procedure, shortened: as §2
MC3T3-E1 [15] = test: Induction of osteoblast differentiation in ascorbic acid/beta-glycerophosphate-induced mouse MC3T3-E1 cells assessed as increase in RUNX2 expression at 50 uM after 7 days by Western blot analysis relative to control; format: functional
Procedure, shortened: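 MC3T3-E1 cells were induced with osteoblast differentiation factors, with or without 50 μM compound, for 21 d. Cells were harvested at 7, 14 and 21 d and RUNX2 was quantified by Western blot against untreated differentiated cells. The negative control lacked differentiation factors. Values are mean ± SD of three independent experiments.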

[16] = Cytotoxicity against human ASC cells after 24 hrs by MTT assay; format: cell-based; conditions: read-out: LD50
Procedure, shortened: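 Human adipose-derived mesenchymal stem cells were grown in CB-ADMSC-GM medium at 37 °C under 5% CO2. Cell growth and survival were measured by MTT assay and reported as LD50.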

[17] = Cytotoxicity against human HaCaT cells after 24 hrs by MTT assay; format: cell-based; conditions: read-out: LD50
Procedure, shortened: (§6)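 Cells were maintained in DMEM at 37 °C under 5% CO2. Growth and survival were estimated by MTT assay, and the value is reported as LD50.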

[18] = Cytotoxicity against mouse NIH/3T3 cells after 24 hrs by MTT assay; format: cell-based, NIH3T3; conditions: read-out: LD50; procedure, shortened: as §6
AGS = test: Antiproliferative activity against human AGS cells after 24 hrs by MTT assay; format: functional; conditions: read-out: LD50 (the source's name)

Compound | inhibition (BMDM [1]) | Activity (BMDM [2]) | Activity (BMDM [3]) | Activity (Mus musculus [4]) | Activity (Mus musculus [5]) | CC50 (T-24) | inhibition (BMDM [6]) | Activity (MC3T3-E1 [7]) | fold change (FC) (MC3T3-E1 [8]) | fold change (FC) (MC3T3-E1 [9]) | inhibition (BMDM [10]) | Activity (MC3T3-E1 [11]) | Activity (MC3T3-E1 [12]) | inhibition (BMDM [13]) | Activity (BMDM [14]) | fold change (FC) (MC3T3-E1 [15]) | CC50 at 24 h [16] | CC50 at 24 h [17] | CC50 at 24 h [18] | CC50 (AGS)
COc1ccc(/C=C/C(C)=O)cc1O | Active | inactive | Active | Active | Active | 180 µM | – | – | – | – | – | – | – | – | – | – | – | – | – | –
CC(=O)/C=C/c1ccc(O)c(O)c1 | – | – | – | – | – | – | Active | 100% | 4.1 | 2 | Active | Active | Active | inactive | Active | 1.7 | 2800 µM | 3500 µM | > 5000 µM | 60 µM
